In the library only some 5% were active in any assay of this set; here they are far more common.
XBP1 UPR activ – activators of adaptive arm of unfolded protein response (XBP1) | activation, % at 20 µM | CHO-XBP1 luciferase reporter, IRE1-XBP1 UPR activation, luminescence; percent of tunicamycin response, DMSO as zero | hit rate 0.33% among 330,000;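 active means versus positive control, 20 µM dose yields 30% or more activation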;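 further: 100% = tunicamycin at 10 µg/mL and 0% = DMSO only wells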
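Material: CHO-XBP1 cells stably carrying IRE1-XBP1-driven luciferase reporter | Medium: F12 with 10% serum | Compound dosing: 20 µM single concentration, DMSO 1% | Incubation: Overnight seeding at 37 °C, 6 h compound treatment at 37 °C | Detection: Steady-Glo luminescence read | Read-out basis: % activation of reporter signal versus tunicamycin and DMSO controls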
Mdm2-MdmX inh – human Mdm2/MdmX binding inhibition; O15151+Q00987; SaOS-2 split-luciferase Mdm2/MdmX complementation, luminescence; inhibition, % at 8 µM; hit rate 3% among 330,000; AID 485346;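 active means inhibition of at least 50% at 8 µM in the primary screen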
T cruzi inh – T. cruzi replication inhibition; T. cruzi beta-gal in NIH3T3, luminescence, 90 h; inhibition, % (no concentration beside the values); hit rate 1.4% among 300,000; AID 1885;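 active means mean inhibition across valid replicates above about 55%, limit read from the data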;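 further: signal also drops with host cell toxicity which is not excluded here; 0% = plate median of DMSO wells and 100% = zero luminescence signal; higher percent means less beta-gal luminescence so fewer parasites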
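Assay system: NIH/3T3 fibroblasts plus reporter T. cruzi. Amount: NIH/3T3 cells, 5,000 per well. Buffer or medium: DMEM, 2% fetal bovine serum. Doses: compound pinned at 50 nL/well, DMSO. Schedule: ≥90 h infection period, 3 h prior cell attachment. Signal: luminescent β-galactosidase signal after 60 min lysis. Read-out: parasite load inhibition, %.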
CSC inhib – cancer stem cell inhibition; cancer stem cell-like cells viability, luminescence; inhibition, % at 7.5 µM; hit rate 1.1% among 300,000; AID 2717; in the data active means inhibition above about 75%; tested in HMLE shEcad cells
Beta cell apopt – blocks beta cell apoptosis; protection from apoptosis, % (concentration not given with the values); hit rate 0.8% among 300,000; AID 435005; INS-1E cytokine-induced death, ATP luminescence, 48 h; percent of positive-control rescue, neutral wells zero;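 active means Every replicate reaches about 75%, or at least half do and their mean reaches it too, limit read from the data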;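 further: 0% = cytokine-treated negative control wells and 100% = positive control rescue; higher means more ATP so stronger rescue from cytokine killing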
UPR CHOP act – activators of apoptotic arm of unfolded protein response (CHOP); CHO-CHOP luciferase reporter, UPR activation, luminescence; percent of tunicamycin response over DMSO baseline; activation, % at 10 µM; hit rate 0.34% among 330,000; AID 449763;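 active means at 10 µM dose, activation of 40% or more, normalized to positive control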;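 further: 100% = tunicamycin at 10 µg/mL and 0% = DMSO alone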
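Test system: CHO-CHOP cells, stable luciferase reporter of PERK-eIF2a-CHOP signalling | Quantity: 500 CHO-CHOP cells per well | Buffer or medium: F12 plus 10% serum | Compound dosing: 10 µM single point, 0.5% DMSO | Schedule: 6 h compound treatment, 37 °C | Signal: Luciferase luminescence | Control set: Tunicamycin high control, DMSO low control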
* hit, by the source's call; ? = inconclusive; / = no result given.

SMILES | XBP1 UPR activ | Mdm2-MdmX inh | T cruzi inh | CSC inhib | Beta cell apopt | UPR CHOP act
C/C(=N\NC(=O)c1cc2ccccc2cc1O)c1cccs1 | -4 | -89 | 55* | 54 | 2 | -5
O=C(Nc1cccc(NC(=O)c2ccc(-c3ccc(Br)cc3)o2)c1)c1ccco1 | 13 | 43 | 58* | 39 | -5 | 1
O=C(O)c1ccc(Nc2ncc([N+](=O)[O-])cc2[N+](=O)[O-])cc1 | -2 | -10 | ? | 3 | / | 1
Cc1cc(C)n2nc(C(=O)N/N=C/c3cccc(Cl)c3)nc2n1 | 2 | -5 | 5 | 11 | 6 | 1
c1ccc(-c2ccc(-n3ccnc3)cc2)cc1 | 5 | 2 | 56* | -8 | -5 | 1
COc1ccccc1Oc1ccc(-c2cnc3ccccc3n2)cc1[N+](=O)[O-] | -3 | 0 | -17 | 4 | 7 | 2
CCN1CCN(c2nc(-c3ccncc3)nc3ccccc23)CC1 | -3 | -1 | 69* | -12 | 17 | 0
Cc1ccc2nc(Cl)c3cc(C(=O)N(CCN(C)C)Cc4ccco4)sc3c2c1 | 7 | 40 | 56* | 93* | -1 | -1
Cc1cccc(C(=O)NNC(=O)c2ccc(NS(=O)(=O)c3cccs3)cc2)c1C | -5 | 14 | / | / | 3 | -2
CCCCNc1nc(N(C)c2ccccc2)nc(-n2ccnc2)n1 | 11 | -2 | 61* | -16 | 12 | 2
CCOc1ccc(N(CC(=O)NN=C2CCN(C)CC2)S(=O)(=O)c2ccc(Br)cc2)cc1 | 0 | -12 | 3 | -6 | -7 | 1
CC(=O)Nc1cccc(C(=O)N2CCC(n3nccc3NC(=O)CC(C)C)CC2)c1 | -3 | 22 | -2 | -12 | -3 | 0
CC(=O)Oc1c(Cl)cc(N(C(C)=O)S(=O)(=O)c2ccccc2)c2ccccc12 | 1 | 23 | -11 | 12 | 95* | 1
Cc1ccc(NC2=C(Cl)C(=O)c3ccccc3C2=O)cc1 | / | / | -29 | 112* | 3 | /
Cc1cc(C)c2[nH]c(=O)c(CN(Cc3cccs3)C(=S)NCc3ccco3)cc2c1 | -2 | 10 | 16 | 88* | 7 | 0
COc1ccc(CCCC(=O)N/N=C/c2cccc(OC)c2O)cc1C | 2 | 44 | -13 | 113* | -1 | 1
CCN(CC)P(=O)(Nc1cccc(C(F)(F)F)c1)c1ccc(N(C)C)cc1NC(=O)c1ccco1 (centres undefined) | 4 | 27 | 55* | 2 | 10 | 1
Cc1cccc(NC(=S)N2CCC(C(N)=O)(N3CCCCC3)CC2)c1C | 6 | -1 | -10 | -7 | -6 | 0
CCCN(CCC)S(=O)(=O)c1ccc(NC(=O)c2cc(C(=O)OC)cc([N+](=O)[O-])c2)cc1 | 11 | 2 | 74* | 16 | -8 | 5
CNC(=S)NNC(=O)c1ccccc1F | 0 | 37 | -11 | -4 | -4 | 0
Cc1ccc(CNC(=O)COc2ccc(S(=O)(=O)N3CCCC3)cc2)cc1 | -5 | -6 | 1 | 5 | -2 | 1
COc1ccc(NC(=O)CN(C)C(=O)c2sc3ccccc3c2Cl)cc1 | -2 | -13 | -10 | 19 | / | 0
CCOc1ccc(CN2CCN(Cc3cnc(-c4ccccc4)s3)CC2CCO)cc1 (centres undefined) | -4 | -11 | 56* | 15 | 1 | -1
Cc1nn(Cc2c(Cl)cccc2Cl)c(C)c1NC(=O)c1cnn2c(C(F)F)cc(-c3ccccc3)nc12 | 11 | 35 | 19 | -5 | -6 | 16
O=C(CCSc1ccc(Cl)c(Cl)c1)NC12CC3CC(CC(C3)C1)C2 | -4 | -19 | 29 | 13 | 2 | 2
CCOC(=O)C1CCN(CCCSc2ccccc2)CC1 | / | / | -7 | -1 | -4 | /
O=C(NCc1ccc2c(c1)OCO2)c1ccc(N2CCCCCC2)c([N+](=O)[O-])c1 | 3 | 10 | 59* | 30 | 3 | 0
O=C(CN(C(=O)CCC(=O)Nc1nccs1)C1CCCC1)NCc1ccc2c(c1)OCO2 | 0 | -6 | -8 | -1 | / | -1

Bioassay records as filed in PubChem BioAssay.
